Measured values pooled from the literature.
Lines come from different studies, so protocols differ.
Target: Serine/threonine-protein kinase WNK1 (WNK1, Homo sapiens, UniProt Q9H4A3)

SMILES | read-out | mode | method | concentration | endpoint | result
CN1CC(Oc2cnc(C#N)cc2-c2ccn3nc(NC(=O)C4CC4)cc3c2)C1 | enzyme activity | inhibitor |  | 1 µM | inhibition | 17%
FC(F)(F)Oc1cccc(-c2cnc3ccc(-c4ccncc4)nn23)c1 | enzyme activity | inhibitor | radiometric | 1 µM | activity vs control | 105%
CCCCN(CCCC)C(=O)CN1C[C@@H](c2cc(OC)c3c(c2)OCO3)[C@H](C(=O)O)[C@H]1CC(C)(C)CCC | cell-free assay |  | competition with immobilised ligand | 1 µM | remaining binding | 96.8%
CS(=O)(=O)Nc1cccc(-c2csc(NC(=O)CSc3nc4nccnc4c(=O)n3CCc3ccccc3)n2)c1 | enzyme activity | inhibitor |  | 10 µM | inhibition | -3%
CC(C)(O)[C@H]1CC[C@H](Nc2ccc3ncc(-c4cccc(C(F)(F)F)c4)n3n2)CC1 | enzyme activity | inhibitor |  | 1 µM | remaining activity | 92.6%
N[C@@H]1CCN(c2nccc(-c3cnn4ncccc34)n2)C1 | binding |  |  | 1 µM | remaining binding | 100%
Cn1cc(Cl)c2c(Oc3c(F)cc(Nc4cc(Cl)nc(N)n4)cc3F)ccnc21 | cell-free assay |  | competition with immobilised ligand | 0.1 µM | remaining binding | 98%
CN(c1nccc(-c2cnn3ncccc23)n1)C1CC1 | binding |  |  | 1 µM | remaining binding | 100%
COc1cc(Cl)c(C(=O)N[C@@H](CN[C@H]2CC[C@@H](N)CC2)Cc2ccc(C#N)cc2)cc1-c1ccc(CN[C@H](C)c2ccc(C)cc2)o1 | enzyme activity | inhibitor |  | 1 µM | remaining activity | 109%
C[C@@H]1CN(c2cc(-c3n[nH]c4ccc(OC5(C)CC5)cc34)ncn2)C[C@H](C)O1 | cell-free assay |  | competition with immobilised ligand | 0.1 µM | remaining binding | 89%
Cc1sc(C(=O)NC2COC2)cc1-n1cc(NC(=O)Nc2c(F)cccc2Cl)cn1 | enzyme activity | inhibitor |  | 10 µM | remaining activity | 88.9%
Cn1cncc1C1=CN(c2ncnc3[nH]cnc23)CCS1 | enzyme activity | inhibitor | radiometric | 2 µM | inhibition | 10.7%
CC(C)(C)c1nc2c(s1)c1nc(N)ncc1c1ccc(NS(=O)(=O)c3c(F)cccc3F)c(F)c12 | enzyme activity | inhibitor | radiometric | 1 µM | remaining activity | 103%
COc1cc(Nc2cnc(C#N)c(O[C@H](C)CN(C)C)n2)ncc1-c1cnn(C)c1 | enzyme activity | inhibitor | radiometric | 10 µM | remaining activity | 75%
C[C@@H]1CN(c2cc(-c3nn(C)c4ccc(OC5(C)CC5)cc34)ncn2)C[C@H](C)O1 | cell-free assay |  | competition with immobilised ligand | 1 µM | remaining binding | 82%
Cc1ccc(C(=O)NCc2ccsc2)cc1C#Cc1cn(C(C)C)c2ncnc(N)c12 | enzyme activity | inhibitor |  | 1 µM | activity vs control | 92%
